The values below come from PubChem BioAssay.

Unmarked numbers belong to inactive results.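 The calls were made as follows, unless noted: active = viability at or below 30% in both replicate assays; inconclusive = viability at or below 30% in just one of the two assays; inactive = the rest.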

One test in a line: HUVEC growth inhibition – cell-based, human, primary screen (AID 575).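 Also: 100% = median of untreated cell wells with 0.1% DMSO on each plate.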 Particulars: HUVEC proliferation, CellTiter-Glo luminescence, 72 h; at 10 µM; hits give low values. A digest of the protocol:
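Test system: primary human umbilical vein endothelial cells. Quantity: 1250 cells/well. Compound: single 10 µM dose, 0.1% DMSO, from 5x medium stock. Timing: 72 h treatment at 37 °C. Detection: ATP-based CellTiter-Glo luminescent read. Benchmarks: vehicle and MePR control wells. Format: 384-well plates coated with collagen.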
On the technique in general: ATP-based viability assays read luminescence as a measure of living cells.
As usually defined, the viability is a read-out of living cells in per cent, often relative to untreated cells. With `COc1cccc(C2=NOC(C(=O)N3CCN(c4ccccc4)CC3)C2)c1OC` (stereo not given), the viability is 95.9%.

With `O=C(Nc1ccc2c(c1)OCO2)c1ccc(CN2CCOCC2)cc1`, the viability was 98.7%.

In the case of `O=C(Cn1nc(Cc2ccncc2)c2ccccc2c1=O)N1CCc2ccccc2C1`, the viability is 95.3%.

`CCOCCCNC(=O)c1ccc2c(c1)N(Cc1ccccc1)C(=O)CS2=O` (stereo not given): the viability was 103%.

For the compound `CS(=O)(=O)Nc1ccccc1C(=O)O`, the viability is 91.5%.

In the case of `CCOC(=O)N1CCC(Nc2ncnc3c2cnn3-c2ccc(C)cc2C)CC1`, the viability is 83.4%.

Take `CC1(C)C(c2ccccc2)=NC(c2ccccc2)N1O` (stereo not given): the viability was 98%.

On to `O=C(CS(=O)(=O)Cc1ccccc1)Nc1nc2ccccc2s1`, for which the viability is 89.2%.

For the compound `CCOC(=O)N1CCN(C(=O)COc2ccc(S(=O)(=O)NC(C)C)cc2)CC1`, the viability was 106%.

Regarding `COc1ccc(N2CCN(CCNC(=O)CCS(=O)(=O)c3cccc4nsnc34)CC2)cc1`, the viability is 99.9%.

Take `COc1cccc(C2CC(=O)Nc3c2c(=O)n(C)c(=O)n3C)c1OC` (stereo not given): the viability is 93.8%.

On to `CCN1C(=O)c2ccccc2S(=O)c2ccc(C(=O)NC3CC3)cc21` (stereo not given), for which the viability is 105%.

`CCOC(=O)CCc1c(C)nc2cc(-c3ccc(F)cc3)[nH]n2c1=O`: the viability is 97.6%.

On to `CCC(C)(C(=O)NC1CCCC1)N(Cc1cccs1)C(C)=O` (stereo not given), for which the viability was 102%.

Take `COc1ccccc1NC(=O)C1(C)Cc2ccccc2C(=O)O1` (stereo not given): the viability is 102%.

As for `COC(=O)c1sc(NC(=O)COc2ccccc2OC)nc1C`, the viability is 99.8%.

Regarding `O=C(Nc1ccc2c(c1)OCCO2)NC1CCCCC1`, the viability was 89.5%.

Consider `c1ccc2c(c1)nc(NCCN1CCOCC1)c1nncn12`, for which the viability is 109%.

In the case of `O=C(c1ccc(Br)cc1)N1CCN(S(=O)(=O)c2ccccc2)CC1`, the viability was 103%.

As for `C/C=C/Cn1c(SCCCc2ccccc2)nc2c1c(=O)[nH]c(=O)n2C`, the viability was 61.2%.

Regarding `O=c1c2ccccc2nc(SCc2nc(-c3ccccc3)no2)n1-c1ccc(F)cc1`, the viability is 79.7%.

Regarding `Cn1c(=O)c2c(nc3sccn32)n(C)c1=O`, the viability was 112%.

As for `CCCCOc1ccc(-c2ncc(Cl)cn2)cc1`, the viability was 119%.

For `CCOC(=O)c1ccc(N2Cc3cc(C)c(C)cc3C2)cc1O`, the viability is 108%.

`O=C(CSc1nc(-c2ccco2)cc(C(F)(F)F)n1)NCCCn1ccnc1`: the viability was 64.9%.

With `COc1cccc(NC(=O)CSc2nnc(Cc3cccn3C)n2-c2ccc(F)cc2)c1`, the viability is 85.7%.

On to `CCOC(=O)c1ccc(-n2c(C)nc3c(cnn3-c3ccccc3C)c2=O)cc1`, for which the viability is 117%.

Consider `CCOC(=O)C1=C(C)N(C)C(=O)NC1c1ccccc1OC` (stereo not given), for which the viability was 88.2%.

For `Cc1ccc(CSc2nc3c(c(=O)[nH]2)CCC3)cc1`, the viability is 79.7%.

Regarding `CCOC(=O)c1c(C)n(C)c2c(C)cc(O)c(OC(C)=O)c12`, the viability was 103%.

`Cc1ccccc1NC(=O)C1CCCN(S(=O)(=O)c2cnc[nH]2)C1` (stereo not given): the viability was 95.8%.

Turning to `O=C(NCc1ccc(F)cc1)c1cc2ccccn2n1`, the viability is 99%.

On to `CCCNC(=O)C1CCN(S(=O)(=O)c2ccc3nc4c(c(C(=O)O)c3c2)CCCCC4)CC1`, for which the viability was 105%.

With `COc1ccc2[nH]c(C)c(CCN3C(=O)OC(C)(C)C3(C)O)c2c1` (stereo not given), the viability is 102%.

For the compound `COc1ccc(N(CC(=O)Nc2ccc3c(c2)OCO3)S(=O)(=O)c2c(C)nn(C)c2C)cc1`, the viability is 118%.

In the case of `Cc1onc(-c2ccccc2Cl)c1C(=O)Nc1cnn(Cc2ccccc2)c1`, the viability is 73.6%.

Regarding `CCOCCCNC(=O)CN1CCN(Cc2ccccc2C)C1=O`, the viability is 97.8%.

With `CCN1C(=O)c2cccc3c(NC(=O)c4ccc(S(=O)(=O)N(C)C)cc4)ccc1c23`, the viability was 53.6%.

Consider `O=C(Nc1cccc2ccccc12)c1ccc(Br)o1`, for which the viability was 87.1%.

Take `c1ccc(-c2cn3cccnc3n2)cc1`: the viability was 106%.

A short description of the next test: H69AR cell proliferation blockers – human, duplicate replicates, primary screen (AID 580;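 active = viability at or under a set limit in both replicates, limit being median viability minus 3 SD, cut at about 48% in these data, passing the limit was not always enough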;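 also: 100% = mean luminescence of untreated wells and 0% = no signal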). Particulars: H69AR lung tumor cells viability, ATP luminescence, 72 h; at 10 µM; hits give low values.
Regarding `COc1cccc(C2=NOC(C(=O)N3CCN(c4ccccc4)CC3)C2)c1OC` (stereo not given), the viability is 86.5%.

As to `O=C(Nc1ccc2c(c1)OCO2)c1ccc(CN2CCOCC2)cc1`, the viability is 97.3%.

As for `O=C(Cn1nc(Cc2ccncc2)c2ccccc2c1=O)N1CCc2ccccc2C1`, the viability was 96.5%.

In the case of `CCOCCCNC(=O)c1ccc2c(c1)N(Cc1ccccc1)C(=O)CS2=O` (stereo not given), the viability was 106%.

Turning to `CS(=O)(=O)Nc1ccccc1C(=O)O`, the viability is 98.8%.

On to `CCOC(=O)N1CCC(Nc2ncnc3c2cnn3-c2ccc(C)cc2C)CC1`, for which the viability was 72.7%.

With `CC1(C)C(c2ccccc2)=NC(c2ccccc2)N1O` (stereo not given), the viability was 91.4%.

As for `O=C(CS(=O)(=O)Cc1ccccc1)Nc1nc2ccccc2s1`, the viability is 92.1%.

Consider `CCOC(=O)N1CCN(C(=O)COc2ccc(S(=O)(=O)NC(C)C)cc2)CC1`, for which the viability was 90.3%.

Regarding `COc1ccc(N2CCN(CCNC(=O)CCS(=O)(=O)c3cccc4nsnc34)CC2)cc1`, the viability was 103%.

For `COc1cccc(C2CC(=O)Nc3c2c(=O)n(C)c(=O)n3C)c1OC` (stereo not given), the viability is 102%.

With `CCN1C(=O)c2ccccc2S(=O)c2ccc(C(=O)NC3CC3)cc21` (stereo not given), the viability was 105%.

On to `CCOC(=O)CCc1c(C)nc2cc(-c3ccc(F)cc3)[nH]n2c1=O`, for which the viability was 101%.

For `CCC(C)(C(=O)NC1CCCC1)N(Cc1cccs1)C(C)=O` (stereo not given), the viability was 96.9%.

For the compound `COc1ccccc1NC(=O)C1(C)Cc2ccccc2C(=O)O1` (stereo not given), the viability was 91.7%.

On to `COC(=O)c1sc(NC(=O)COc2ccccc2OC)nc1C`, for which the viability is 95.1%.

With `O=C(Nc1ccc2c(c1)OCCO2)NC1CCCCC1`, the viability was 85.9%.

As for `c1ccc2c(c1)nc(NCCN1CCOCC1)c1nncn12`, the viability was 94.7%.

On to `O=C(c1ccc(Br)cc1)N1CCN(S(=O)(=O)c2ccccc2)CC1`, for which the viability was 92.6%.

For `C/C=C/Cn1c(SCCCc2ccccc2)nc2c1c(=O)[nH]c(=O)n2C`, the viability was 69.6%.

For `O=c1c2ccccc2nc(SCc2nc(-c3ccccc3)no2)n1-c1ccc(F)cc1`, the viability was 89.7%.

`Cn1c(=O)c2c(nc3sccn32)n(C)c1=O`: the viability was 87.7%.

On to `CCCCOc1ccc(-c2ncc(Cl)cn2)cc1`, for which the viability was 93.9%.

`CCOC(=O)c1ccc(N2Cc3cc(C)c(C)cc3C2)cc1O`: the viability is 97.3%.

For the compound `O=C(CSc1nc(-c2ccco2)cc(C(F)(F)F)n1)NCCCn1ccnc1`, the viability was 94.7%.

For `COc1cccc(NC(=O)CSc2nnc(Cc3cccn3C)n2-c2ccc(F)cc2)c1`, the viability is 78.2%.

As for `CCOC(=O)c1ccc(-n2c(C)nc3c(cnn3-c3ccccc3C)c2=O)cc1`, the viability is 98.1%.

On to `CCOC(=O)C1=C(C)N(C)C(=O)NC1c1ccccc1OC` (stereo not given), for which the viability is 175%.

For the compound `Cc1ccc(CSc2nc3c(c(=O)[nH]2)CCC3)cc1`, the viability is 93.1%.

For `CCOC(=O)c1c(C)n(C)c2c(C)cc(O)c(OC(C)=O)c12`, the viability is 101%.

Consider `Cc1ccccc1NC(=O)C1CCCN(S(=O)(=O)c2cnc[nH]2)C1` (stereo not given), for which the viability is 92.6%.

As for `O=C(NCc1ccc(F)cc1)c1cc2ccccn2n1`, the viability was 98.2%.

On to `CCCNC(=O)C1CCN(S(=O)(=O)c2ccc3nc4c(c(C(=O)O)c3c2)CCCCC4)CC1`, for which the viability is 98.7%.

Regarding `COc1ccc2[nH]c(C)c(CCN3C(=O)OC(C)(C)C3(C)O)c2c1` (stereo not given), the viability is 81.5%.

With `COc1ccc(N(CC(=O)Nc2ccc3c(c2)OCO3)S(=O)(=O)c2c(C)nn(C)c2C)cc1`, the viability was 99%.

In the case of `Cc1onc(-c2ccccc2Cl)c1C(=O)Nc1cnn(Cc2ccccc2)c1`, the viability is 81.5%.

For `CCOCCCNC(=O)CN1CCN(Cc2ccccc2C)C1=O`, the viability was 97%.

For the compound `CCN1C(=O)c2cccc3c(NC(=O)c4ccc(S(=O)(=O)N(C)C)cc4)ccc1c23`, the viability is 65.9%.

Consider `O=C(Nc1cccc2ccccc12)c1ccc(Br)o1`, for which the viability is 84%.

Regarding `c1ccc(-c2cn3cccnc3n2)cc1`, the viability is 101%.
